Assay outcomes as filed in PubChem BioAssay.
STK33 kinase inh: human STK33 kinase inhibition; Q9BYT3; purified STK33, MBP phosphorylation, ADP-Glo luminescence; inhibition, % at 10 µM; 0.073% of 320,000 active;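 active = inhibition at or above 25%, using the most active replicate where run in duplicate; inactive = inhibition below 25%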
LANA-H2B inh: blocks KSHV LANA binding to histone H2A/H2B. AID 2629. inhibition, % (concentration not given with the values). cell-free LANA-H2A/H2B peptide, fluorescence polarization. 0.6% of 320,000 active; in the data active = inhibition mostly above about 10%, no sharp cut-off; inactive = mostly below about 6.7%
H9c2 TAG inh: reduces triacylglycerol accumulation in H9c2 cells; inhibition, % at 12.5 µM; 0.66% of 230,000 active; AID 651582; Nile Red lipid (TAG) fluorescence; cells loaded with 200 µM oleic acid;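 active = pattern-corrected inhibition of lipid staining of at least 50% with the nuclear-stain viability signal not falling by more than 50%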;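 note: 0% = DMSO wells and 100% = triacsin C control wells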
GSK3 alpha inh: blocks human GSK-3 alpha kinase | 0.1% of 320,000 active | AID 2650 | inhibition, % at 10 µM | ADP-Glo luminescence, 60 min | P49840;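 active = more than half of replicates show inhibition above 20%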;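 note: GST-tagged GSK-3 alpha with peptide substrate and 25 µM ATP; 0% = DMSO neutral wells and 100% = GW8510 positive control wells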
Hep lipid drop: hepatic lipid droplet formation modulation | AML12 mouse hepatocytes, oleate lipid droplets, BODIPY imaging | inhibition, % at 6.5 µM | 0.4% of 240,000 active | AID 1656;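 active = lipid droplet intensity inhibited by at least 50%, with more than 500 cells counted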
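Technique: fluorescence imaging, 20x objective, two fields per well / Assay system: AML12 hepatocytes (mouse) / Measure: % inhibition of lipid droplet signal / Doses: 6.5 µM single-point dosing / Incubation: overnight exposure / Reagent: 100 µM oleic acid challenge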
GSK3beta inhib: human GSK3beta kinase inhibition. GST-GSK3beta kinase, ADP-Glo luminescence, 60 min; hits give low values. AID 2097. 0.038% of 300,000 active. activity score (negative = inhibition), % at 10 µM. P49841;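 active = more than half of replicate wells score below -50%, meaning over 50% inhibition versus plate controls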;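 note: 0% = median DMSO wells and -100% = median GW8510 positive control wells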
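Test system: GST-fused GSK3beta enzyme, cell-free | Quantity: 1.6 ng GST-GSK3beta enzyme per well | Reagent: 25 µM ATP with peptide substrate | Schedule: 60 min enzyme reaction, room temperature | Signal: Luminescent ADP-Glo measurement of ADP formed | Read-out basis: Score relative to plate controls | Control set: DMSO and 20 µM GW8510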
Hep lipid conf: hepatic lipid droplet formation inhibition, confirmed. AML12 mouse hepatocytes, BODIPY lipid droplet imaging; droplets induced with 100 µM oleic acid. shares compounds with Hep lipid drop. inhibition, % at 5.2 µM. 65% of 870 active;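 active = inhibition of lipid droplet metric at least 50%, with more than 300 cells in each of four replicates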;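 note: plate controls were DMSO with oleic acid for no effect and 5 µM Triacsin-C for full effect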
AML12 cytotox: counter-screen for cytotoxicity in AML12 mouse hepatocytes | shares compounds with Hep lipid drop | DAPI nuclear morphology cytotoxicity imaging; hits give high values; cells fed 100 µM oleate overnight | z-score at 5 µM | 3% of 870 active; in the data active = z-score above about 6.3;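 note: compound exposure lasted overnight at 37 °C before fixation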
AML12 tox conf: confirmation of cytotoxicity in AML12 mouse hepatocytes. shares compounds with Hep lipid drop. AML12 mouse hepatocyte viability, ATP luminescence; cells loaded with 100 µM oleic acid. cytotoxicity, % at 50 µM. 530 tested, under 10 active. AID 463219;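 active = cytotoxicity above 50% in each of four replicates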;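 note: compound exposure lasted overnight at 37 °C before the ATP read; 0% = DMSO-treated cells and 100% = wells with no cells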
An asterisk follows results filed as active; . = not tested or not shown. Rows were chosen to be rich in hits. Some 1.3% of all compounds tested hit in one or more screens of this group.

SMILES	STK33 kinase inh	LANA-H2B inh	H9c2 TAG inh	GSK3 alpha inh	Hep lipid drop	GSK3beta inhib	Hep lipid conf	AML12 cytotox	AML12 tox conf
CCOc1ccc(CCNC(=O)COC(=O)/C=C/c2ccc(OC)c(OC)c2)cc1OCC	-1	1	42	-4	94*	4	109*	-0.73	7
COc1ccc(C(C(=O)NC2CCCC2)N(CCC(C)C)C(=O)CCC(=O)Nc2cc(C)on2)cc1 (centres undefined)	-1	-1	.	1	62*	4	81*	-0.13	5
O=C(NC1=NCCS1)C1CCCCC1	1	-4	4	1	-4	2	.	.	.
CCN(CC)CCNc1ccc(CO)c2sc3ccccc3c(=O)c12	5	6	22	2	-18	-1	.	.	.
CCOc1cc2[nH]c(=O)n(CCCCCC(=O)NCc3ccco3)c(=O)c2cc1OCC	-1	2	4	1	-6	4	.	.	.
COc1ccc(CCNC(=O)c2ccc(CNc3c(N4CCOCC4)c(=O)c3=O)cc2)cc1OC	0	4	-1	-1	6	-7	.	.	.
Cc1cc(N)c(NC2=CC(=O)CC(C)(C)C2)cc1C	2	0	-28	0	.	-4	.	.	.
S=C1NCCNC(=S)NCCOCCN1	-2	4	.	-4	1	1	.	.	.
CCOC(=O)C1CCC(CN(Cc2ccccc2)S(=O)(=O)c2ccc([N+](=O)[O-])cc2)CC1 (centres undefined)	-1	-3	.	-2	59*	1	82*	-0.46	6
Cc1nc2ccccc2nc(=O)c1NNc1ccccc1	.	.	-8	.	59*	1	59*	2.3	.
CCOc1ccc(CCNC(=O)CN2CCN(Cc3ccc(F)cc3)C2=O)cc1OCC	0	0	33	0	69*	-2	104*	-0.21	13
COC(=O)C1=C(C)N(Cc2ccccc2)C(=NCc2cc(OC)c(OC)c(OC)c2)N[C@H]1c1ccccc1	-1	-2	.	3	.	-3	.	.	.
CC(=O)c1ccc(Nc2nc(=O)c3cccnc3s2)cc1	0	-3	.	6	77*	-2	20	-0.77	.
COc1ccccc1N1N=C(c2ccc([N+](=O)[O-])cc2)CC1c1ccccc1 (centres undefined)	-1	-4	.	-2	67*	-2	110*	-0.96	9
O=C(NC(=S)Nc1ccc2c(c1)OCO2)c1ccc(Cl)cc1	.	.	.	.	-5	2	.	.	.
C(=N\Nc1nc2ccccc2[nH]1)/c1ccccn1	.	.	26	.	-58	2	.	.	.
CCOc1ccc(C(=O)OCC(=O)Nc2nc(OC)cc(OC)n2)cc1OCC	-2	6	.	-1	64*	1	102*	-0.56	15
CCOc1ccc(CCNC(=O)CN2C(=O)c3cccnc3Oc3ccc(C)cc32)cc1OCC	0	-4	46	-2	92*	6	110*	-0.37	10
O=[N+]([O-])c1ccccc1NCCNc1ncc(C(F)(F)F)cc1Cl	-2	0	-12	5	13	1	.	.	.
CCc1ccc(OCC(=O)N/N=C(\C)c2ccc(-n3ccnc3)cc2)cc1	0	0	.	0	55*	1	90*	0.11	52
CC(=O)C1=C(C)NC(SCSc2ccccc2)=C(C#N)C1c1cccnc1 (centres undefined)	-1	0	.	-2	59*	1	79*	0.91	-7
CCOc1ccc(CCNC(=O)C2CCN(S(=O)(=O)N3CC(C)CC(C)C3)CC2)cc1OCC (centres undefined)	0	-4	.	3	82*	-1	5	-0.36	.
